In ChEMBL document CHEMBL4732114, “Design and structural optimization of novel 2H-benzo[h]chromene derivatives that target AcrB and reverse bacterial multidrug resistance” (Eur J Med Chem, 2021):
Values after ≈ are worked out from the molar mass of the structure shown. Active and inactive are the calls of the source. The calls are words filed in the database; no cut-off is given here.

How the values were obtained:
[1] = target: T1, Multidrug efflux pump subunit AcrB (Escherichia coli (strain K12)) (UniProt P31224); assay: Inhibition of AcrB in multidrug-resistant Escherichia coli BW25113 assessed as potentiation of erythromycin-induced antibacterial activity by measuring erythromycin MIC at 8 ug/ml by checkerboard titration method (reference value: 64 ug/ml); conditions: dose 8.0 µg/ml
T1 sequence (whole entry): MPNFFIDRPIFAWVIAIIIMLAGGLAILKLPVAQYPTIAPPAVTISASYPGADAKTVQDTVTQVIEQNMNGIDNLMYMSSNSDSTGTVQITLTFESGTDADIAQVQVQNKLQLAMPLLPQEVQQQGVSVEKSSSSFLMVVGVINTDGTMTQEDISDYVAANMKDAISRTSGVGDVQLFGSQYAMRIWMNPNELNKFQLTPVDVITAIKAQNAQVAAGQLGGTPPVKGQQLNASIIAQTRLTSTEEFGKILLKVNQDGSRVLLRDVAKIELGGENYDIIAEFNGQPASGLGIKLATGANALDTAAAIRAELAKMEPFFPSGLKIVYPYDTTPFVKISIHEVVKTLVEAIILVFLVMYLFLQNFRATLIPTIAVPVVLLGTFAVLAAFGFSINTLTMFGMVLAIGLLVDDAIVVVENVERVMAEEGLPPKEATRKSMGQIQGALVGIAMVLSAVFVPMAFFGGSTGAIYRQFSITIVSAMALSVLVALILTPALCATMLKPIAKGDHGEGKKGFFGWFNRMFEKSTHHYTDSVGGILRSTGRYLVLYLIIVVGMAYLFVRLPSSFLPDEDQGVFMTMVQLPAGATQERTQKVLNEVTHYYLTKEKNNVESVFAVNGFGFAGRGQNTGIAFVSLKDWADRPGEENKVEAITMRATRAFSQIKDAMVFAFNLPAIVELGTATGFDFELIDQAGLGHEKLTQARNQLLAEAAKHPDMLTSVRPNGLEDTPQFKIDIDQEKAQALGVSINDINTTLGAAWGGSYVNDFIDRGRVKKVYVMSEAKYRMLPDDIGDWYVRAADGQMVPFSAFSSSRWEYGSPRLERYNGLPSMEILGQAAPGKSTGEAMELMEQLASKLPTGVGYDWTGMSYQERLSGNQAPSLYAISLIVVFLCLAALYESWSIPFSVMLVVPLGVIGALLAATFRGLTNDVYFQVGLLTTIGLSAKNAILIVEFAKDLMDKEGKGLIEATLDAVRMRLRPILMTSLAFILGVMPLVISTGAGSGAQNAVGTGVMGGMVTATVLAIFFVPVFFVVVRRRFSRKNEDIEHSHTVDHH

[2] = Toxicity in multidrug-resistant Escherichia coli BW25113 assessed as growth inhibition by two-fold broth dilution method
[3] = Toxicity in multidrug-resistant Escherichia coli BW25113 harboring AcrB deletion mutant assessed as growth inhibition by two-fold broth dilution method
[4] = target: T1, Multidrug efflux pump subunit AcrB (Escherichia coli (strain K12)); assay: Inhibition of AcrB in multidrug-resistant Escherichia coli BW25113 assessed as potentiation of chloramphenicol-induced antibacterial activity by measuring chloramphenicol MIC at 8 ug/ml by checkerboard titration method (reference value: 8 ug/ml); conditions: dose 8.0 µg/ml
[5] = target: T1, Multidrug efflux pump subunit AcrB (Escherichia coli (strain K12)); assay: Inhibition of AcrB in multidrug-resistant Escherichia coli BW25113 assessed as potentiation of chloramphenicol-induced antibacterial activity by measuring chloramphenicol MIC at 64 ug/ml by checkerboard titration method (reference value: 8 ug/ml); conditions: dose 64.0 µg/ml
[6] = target: T1, Multidrug efflux pump subunit AcrB (Escherichia coli (strain K12)); assay: Inhibition of AcrB in multidrug-resistant Escherichia coli BW25113 assessed as potentiation of chloramphenicol-induced antibacterial activity by measuring chloramphenicol MIC at 128 ug/ml by checkerboard titration method (reference value: 8 ug/ml); conditions: dose 128.0 µg/ml
[7] = target: T1, Multidrug efflux pump subunit AcrB (Escherichia coli (strain K12)); assay: Inhibition of AcrB in multidrug-resistant Escherichia coli BW25113 assessed as potentiation of erythromycin-induced antibacterial activity by measuring erythromycin MIC at 64 ug/ml by checkerboard titration method (reference value: 64 ug/ml); conditions: dose 64.0 µg/ml
[8] = target: T1, Multidrug efflux pump subunit AcrB (Escherichia coli (strain K12)); assay: Inhibition of AcrB in multidrug-resistant Escherichia coli BW25113 assessed as potentiation of tetraphenylphosphonium-induced antibacterial activity by measuring tetraphenylphosphonium MIC at 32 ug/ml by checkerboard titration method (reference value: 1024 ug/ml); conditions: dose 32.0 µg/ml
[9] = target: T1, Multidrug efflux pump subunit AcrB (Escherichia coli (strain K12)); assay: Inhibition of AcrB in multidrug-resistant Escherichia coli BW25113 assessed as potentiation of tetraphenylphosphonium-induced antibacterial activity by measuring tetraphenylphosphonium MIC at 128 ug/ml by checkerboard titration method (reference value: 1024 ug/ml); conditions: dose 128.0 µg/ml
[10] = target: T1, Multidrug efflux pump subunit AcrB (Escherichia coli (strain K12)); assay: Inhibition of AcrB in multidrug-resistant Escherichia coli BW25113 assessed as potentiation of levofloxacin-induced antibacterial activity by measuring levofloxacin MIC at 16 ug/ml by checkerboard titration method (reference value: 0.06 ug/ml); conditions: dose 16.0 µg/ml
[11] = target: T1, Multidrug efflux pump subunit AcrB (Escherichia coli (strain K12)); assay: Inhibition of AcrB in multidrug-resistant Escherichia coli BW25113 assessed as potentiation of levofloxacin-induced antibacterial activity by measuring levofloxacin MIC at 64 ug/ml by checkerboard titration method (reference value: 0.06 ug/ml); conditions: dose 64.0 µg/ml
[12] = target: T1, Multidrug efflux pump subunit AcrB (Escherichia coli (strain K12)); assay: Inhibition of AcrB in Escherichia coli BW25113 assessed as reduction in glucose-induced nile red efflux at 50 uM preincubated for 15 mins followed by nile red addition and incubated for 3 hrs in shaker in presence of CCCP by fluorimetric analysis; conditions: time 3.25 hrs
In short: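 Wild-type and AcrB-deleted cells were preloaded with Nile Red, with or without compound. Fluorescence was recorded, and efflux was triggered at 100 s with 0.2% glucose. Traces were compared with the deletion-strain level. Triplicate experiments used different cell batches.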

[13] = target: T1, Multidrug efflux pump subunit AcrB (Escherichia coli (strain K12)); conditions: Escherichia coli BW25113; dose 16.0 µg/ml
[14] = target: T1, Multidrug efflux pump subunit AcrB (Escherichia coli (strain K12)); conditions: Escherichia coli BW25113; dose 32.0 µg/ml
Cell membrane [15] = assay: Induction of outer membrane permeabilization in wild type Escherichia coli BW25113 assessed as increase in nitrocefin hydrolysis at 128 ug/ml in presence of CCCP by spectroscopic analysis; conditions: dose 128 µg/ml
In short: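 Intact E. coli were treated with 10 μM CCCP to block nitrocefin efflux, then given compound, nothing, or polymyxin B as permeabilizer control. Nitrocefin was added, and hydrolysis by periplasmic β-lactamase was followed as the rise in absorbance at 490 nm. Duplicate experiments were run on different days.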

Cell membrane [16] = assay: Induction of inner membrane permeabilization in wild type Escherichia coli BW25113 assessed as perturbation of proton motive force at 32 ug/ml measured after 10 mins in presence of CCCP and glucose by Di0C2(3) probe based fluorescence assay; conditions: escherichia coli bw25113, 10 min, dose 32 µg/ml
In short: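 Cell suspensions were left untreated or exposed to 8-128 µg/mL compound for 10 min. DiOC₂(3) was then added and fluorescence followed to a plateau. Cells were re-energized with 0.5% glucose, and the rise in fluorescence was read as membrane-potential build-up. CCCP was added last to dissipate the potential.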

Structure (SMILES) | MIC [1] [µg/mL] | MIC [2] [µg/mL] | MIC [3] [µg/mL] | MIC [4] [µg/mL] | MIC [5] [µg/mL] | MIC [6] [µg/mL] | MIC [7] [µg/mL] | MIC [8] [µg/mL] | MIC [9] [µg/mL] | MIC [10] [µg/mL] | MIC [11] [µg/mL] | inhibition [12] | MIC [13] [µg/mL] | MIC [14] [µg/mL] | Activity (Cell membrane [15]) | Activity (Cell membrane [16])
C=CC(=O)Nc1ccc(COc2cccc3c4c(c(Cn5cnnn5)cc23)CCC(C)(C)O4)cc1 | 64 | > 512 | > 128 | 8 | 4 | 4 | 32 | 1020 | 1020 | 0.06 | 0.06 | Active | 16 (≈ 34.1 µM) | 16 (≈ 34.1 µM) |  | 
COc1cccc(COc2cccc3c4c(c(C(=O)O)cc23)CCC(C)(C)O4)c1 | 64 | > 512 | > 128 | 8 | 4 | 4 | 32 | 1020 | 256 | 0.06 | 0.06 |  | 16 (≈ 40.8 µM) | 16 (≈ 40.8 µM) | Not Active | Not Active
CC1(C)CCc2c(-c3nnco3)cc3c(OCc4ccc(C#N)cc4)cccc3c2O1 | 64 | > 512 | > 128 | 8 | 4 | 2 | 64 | 1020 | 512 | 0.06 | 0.06 | Active | 16 (≈ 38.9 µM) | 16 (≈ 38.9 µM) | Not Active | 
CC1(C)CCc2c(C(=O)O)cc3c(OCc4ccccc4)cccc3c2O1 | 64 | > 512 | > 128 | 8 | 4 | 1 | 64 | 512 | 64 | 0.06 | 0.01 |  | 16 (≈ 44.1 µM) | 16 (≈ 44.1 µM) | Not Active | Active
CC1(C)CCc2c(C(=O)N3CCOCC3)cc3c(OCc4ccc(C(F)(F)F)cc4)cccc3c2O1 | 64 | > 512 | > 128 | 8 | 8 | 4 | 16 | 512 | 256 | 0.06 | 0.06 | Active | 16 (≈ 32 µM) | 16 (≈ 32 µM) | Not Active | 
Cc1ccc(COc2cccc3c4c(c(-c5nnco5)cc23)CCC(C)(C)O4)cc1 | 32 | > 512 | > 128 | 8 | 8 | 2 | 16 | 512 | 64 | 0.03 | 0.03 |  | 16 (≈ 40 µM) | 16 (≈ 40 µM) | Not Active | Not Active
COc1cccc(COc2cccc3c4c(c(C(=O)N5CCOCC5)cc23)CCC(C)(C)O4)c1 | 64 | > 512 | > 128 | 4 | 4 | 2 | 32 | 512 | 128 | 0.06 | 0.06 | Active | 16 (≈ 34.7 µM) | 16 (≈ 34.7 µM) | Not Active | Not Active
CC1(C)CCc2c(-c3nnco3)cc3c(OCc4ccccc4)cccc3c2O1 | 64 | > 512 | > 128 | 8 | 4 | 2 | 32 | 512 | 128 | 0.06 | 0.06 |  | 16 (≈ 41.4 µM) | 16 (≈ 41.4 µM) | Not Active | Not Active
CC1(C)CC(=O)c2ccc(OCCNC3CCCC3)cc2O1 | 64 | > 512 | > 128 | 8 | 8 | 8 | 64 | 512 | 512 | 0.06 | 0.03 |  | 16 (≈ 52.7 µM) | 16 (≈ 52.7 µM) | Not Active | Not Active
